Source: ChEMBL document CHEMBL1150283, “Synthesis, cytostatic and anti-HIV evaluations of the new unsaturated acyclic C-5 pyrimidine nucleoside analogues” (Bioorg Med Chem, 2008)

Experiments:
CCRF-CEM = experiment: Antiproliferative activity against human CEM cells after 3 days by MTT assay; type: functional, cell-based; conditions: 72 h
[1] = system: Human immunodeficiency virus 2; experiment: Antiviral activity against HIV2 assessed as inhibition of virus-induced cytopathogenicity in CEM cells; type: functional, organism-based; conditions: Human immunodeficiency virus 2, CCRF-CEM
Summary of the method: (§1)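 CEM cell cultures infected with HIV-1 or HIV-2. Virus-induced cytopathicity scored as syncytia formation.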

[2] = Cytotoxicity against human WI38 cells after 3 days by MTT assay; type: cell-based; conditions: WI-38, 72 h
Summary of the method: (§2)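 Monolayers grown in DMEM with 10% FBS, 2 mM L-glutamine, penicillin/streptomycin at 37 °C, 5% CO2. Seeded at 1 × 10⁴ to 3 × 10⁴ cells/mL, then exposed 72 h to five 10-fold dilutions (10⁻⁸ to 10⁻⁴ M) from 0.04 M DMSO stocks, with a solvent control. MTT added for 4 h, formazan dissolved in DMSO, A570 read. Percentage growth taken against time-zero and untreated OD. Quadruplicates in three experiments; IC50 by linear regression.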

[3] = Antiproliferative activity against human Molt4/C8 cells after 3 days by MTT assay; type: functional, cell-based; conditions: MOLT-4, 72 h
HeLa = experiment: Antiproliferative activity against human HeLa cells after 3 days by MTT assay; type: functional, cell-based; conditions: 72 h; summary of the method: as §2
L1210 = experiment: Antiproliferative activity against mouse L1210 cells after 2 days by MTT assay; type: functional, cell-based; conditions: L1210, 48 h
Influenza A virus H3N2 = experiment: Antiviral activity against influenza A virus H3N2 assessed as inhibition of virus-induced cytopathogenicity in MDCK cells; type: functional, organism-based
Summary of the method: (§3)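 Cytopathicity-reduction assay: Coxsackie B4 virus in HeLa cell cultures; influenza A (H3N2) in MDCK cell cultures. Virus-induced cytopathicity is scored at the time point when untreated virus-exposed cultures reach full cytopathic effect.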

[4] = system: Human immunodeficiency virus 1; experiment: Antiviral activity against HIV1 assessed as inhibition of virus-induced cytopathogenicity in CEM cells; type: functional, organism-based; conditions: Human immunodeficiency virus 1, CCRF-CEM; summary of the method: as §1
MCF7 = experiment: Antiproliferative activity against human MCF7 cells after 3 days by MTT assay; type: functional, cell-based; conditions: MCF7, 72 h; summary of the method: as §2
MIA PaCa-2 = experiment: Antiproliferative activity against human MiaPaCa2 cells after 3 days by MTT assay; type: functional, cell-based; conditions: MIA PaCa-2, 72 h; summary of the method: as §2
SW-620 = experiment: Antiproliferative activity against human SW620 cells after 3 days by MTT assay; type: functional, cell-based; conditions: SW-620, 72 h; summary of the method: as §2
HepG2 = experiment: Antiproliferative activity against human HepG2 cells after 3 days by MTT assay; type: functional, cell-based; conditions: HepG2, 72 h; summary of the method: as §2
Coxsackievirus B4 = experiment: Antiviral activity against Coxsackie B4 virus assessed as inhibition of virus-induced cytopathogenicity in HeLa cells; type: functional, organism-based; conditions: Enterovirus B; summary of the method: as §3
Human alphaherpesvirus 3 = experiment: Antiviral activity against Varicella-Zoster virus assessed as inhibition of virus-induced cytopathogenicity in HEL cells; type: functional, organism-based; conditions: Human alphaherpesvirus 3, HEL

Row | SMILES | IC50 (CCRF-CEM) | EC50 [1] | IC50 [2] | IC50 [3] | IC50 (HeLa) | IC50 (L1210) | EC50 (Influenza A virus H3N2) | EC50 [4] | IC50 (MCF7) | IC50 (MIA PaCa-2) | IC50 (SW-620) | IC50 (HepG2) | EC50 (Coxsackievirus B4) | EC50 (Human alphaherpesvirus 3)
1 | CCCCCCCCC#Cc1cn(C/C=C\CN2C(=O)c3ccccc3C2=O)c(=O)[nH]c1=O | 39 µM | > 50 µM | 49 µM | 36 µM | 59 µM | 45 µM | 2.5 µM | > 50 µM | 64 µM | 68 µM | 67 µM |  |  | 
2 | O=C1c2ccccc2C(=O)N1C/C=C\Cn1cc(C#CCCc2ccccc2)c(=O)[nH]c1=O | 168 µM | ≥ 50 µM | > 100 µM | 146 µM | > 100 µM |  |  | 35 µM | > 100 µM | > 100 µM | > 100 µM | > 100 µM |  | 
3 | CCCCCCC#Cc1cn(C/C=C/CN2C(=O)c3ccccc3C2=O)c(=O)[nH]c1=O | 28 µM | ≥ 10 µM | 40 µM | 35 µM |  | 43 µM |  | ≥ 10 µM | 24 µM | 30 µM | 32 µM | 14 µM |  | 
4 | CCCCC#Cc1cn(C/C=C/CN2C(=O)c3ccccc3C2=O)c(=O)[nH]c1=O | 192 µM | ≥ 50 µM | 35 µM | 171 µM | 89 µM | 236 µM |  | ≥ 50 µM | 8.8 µM | 77 µM | > 100 µM | 7.9 µM |  | 
5 | O=C1c2ccccc2C(=O)N1C/C=C/Cn1cc(C#CCCc2ccccc2)c(=O)[nH]c1=O | 38 µM | ≥ 10 µM | 31 µM | 39 µM | 29 µM | 44 µM |  | ≥ 10 µM | 13 µM | 27 µM | 11 µM | 7.3 µM |  | 
6 | CCCCc1ccc(C#Cc2cn(C/C=C\CN3C(=O)c4ccccc4C3=O)c(=O)[nH]c2=O)cc1 | 23 µM | > 10 µM | 17 µM | 31 µM | 85 µM |  |  | > 10 µM | 43 µM | 56 µM | > 100 µM | 40 µM |  | 
7 | CCCCC#Cc1cn(C/C=C\CN2C(=O)c3ccccc3C2=O)c(=O)[nH]c1=O | 100 µM | ≥ 50 µM | 28 µM | 41 µM | 33 µM | 109 µM |  | ≥ 50 µM | 45 µM | > 100 µM | 82 µM | 17 µM |  | 
8 | CCCCCc1ccc(C#Cc2cn(C/C=C/CN3C(=O)c4ccccc4C3=O)c(=O)[nH]c2=O)cc1 | 23 µM | 3.1 µM | 25 µM | 17 µM | 27 µM | 39 µM |  | 14 µM | 5.6 µM | 26 µM | 30 µM | 4.3 µM | 12 µM | 
9 | CCCCCc1ccc(C#Cc2cn(C/C=C\CN3C(=O)c4ccccc4C3=O)c(=O)[nH]c2=O)cc1 | 102 µM | > 2 µM | > 100 µM | 30 µM | > 100 µM | 28 µM |  | > 2 µM | > 100 µM | > 100 µM | > 100 µM | 18 µM |  | 8.7 µM
10 | O=c1[nH]cc(F)c(=O)[nH]1 [FLUOROURACIL] |  |  | 10 µM | 20 µM |  | 0.69 µM |  |  |  | 6.5 µM | 8.7 µM | 9.2 µM |  | 
11 | O=C1c2ccccc2C(=O)N1C/C=C\Cn1cc(C#Cc2ccc(Br)cc2)c(=O)[nH]c1=O | 80 µM | > 50 µM | 47 µM | 89 µM |  | 448 µM |  | 10 µM | > 100 µM | > 100 µM | > 100 µM |  |  | 
12 | CCCCCCCCC#Cc1cn(C/C=C/CN2C(=O)c3ccccc3C2=O)c(=O)[nH]c1=O | > 250 µM | > 50 µM | 53 µM | > 250 µM | > 100 µM | > 250 µM |  | > 50 µM | 66 µM | > 100 µM | 87 µM | 43 µM |  | 
13 | CCCCCC#Cc1cn(C/C=C/CN2C(=O)c3ccccc3C2=O)c(=O)[nH]c1=O | > 500 µM | > 50 µM | 40 µM | > 500 µM | 91 µM | > 500 µM |  | > 50 µM | 44 µM | 60 µM | 58 µM | 9 µM |  | 
14 | Cc1ccc(C#Cc2cn(C/C=C\CN3C(=O)c4ccccc4C3=O)c(=O)[nH]c2=O)cc1 | 238 µM | > 250 µM | > 100 µM | 266 µM | > 100 µM |  | 20 µM | > 250 µM | > 100 µM | > 100 µM | > 100 µM | 68 µM |  | 
15 | CCCCc1ccc(C#Cc2cn(C/C=C/CN3C(=O)c4ccccc4C3=O)c(=O)[nH]c2=O)cc1 | 31 µM | > 10 µM | 40 µM | 29 µM | 94 µM | 42 µM |  | > 10 µM | 44 µM | 79 µM | > 100 µM | 9.1 µM |  | 
